Measured values reported in ChEMBL document CHEMBL1148671, “Synthesis and antibacterial activity of C12 des-methyl ketolides” (2006).
In brackets after ≈: the same amount, converted by molar mass.

Key:
Type in all cases: functional
[1] = system: Enterococcus faecalis; experiment: Antibacterial activity against Enterococcus faecalis 29212 by broth microdilution method
How it was run: (§1)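 In vitro activity was read as the minimum inhibitory concentration (MIC) by broth microdilution and reported in μg/mL. The S. pneumoniae panel included erythromycin-resistant strains carrying mef or erm genes. Telithromycin and clarithromycin were run as comparators in every assay.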

[2] = system: Haemophilus influenzae; experiment: Antibacterial activity against Haemophilus influenzae 49247 by broth microdilution method; how it was run: as §1
[3] = system: Streptococcus pneumoniae; experiment: Antibacterial activity against Streptococcus pneumoniae 49619 by broth microdilution method; how it was run: as §1
[4] = system: Staphylococcus epidermidis; experiment: Antibacterial activity against Staphylococcus epidermidis 14990 by broth microdilution method; how it was run: as §1
[5] = system: Staphylococcus aureus; experiment: Antibacterial activity against Staphylococcus aureus 33591 by broth microdilution method; how it was run: as §1
[6] = system: Haemophilus influenzae; experiment: Antibacterial activity against Haemophilus influenzae 2762 by broth microdilution method; how it was run: as §1
[7] = system: Streptococcus pneumoniae; experiment: Antibacterial activity against Streptococcus pneumoniae 297-749 by broth microdilution method; how it was run: as §1
[8] = system: Streptococcus pyogenes; experiment: Antibacterial activity against Streptococcus pyogenes 8668 by broth microdilution method; how it was run: as §1
[9] = system: Streptococcus pneumoniae; experiment: Antibacterial activity against erythromycin-resistant Streptococcus pneumoniae mef S 3427 by broth microdilution method
[10] = system: Streptococcus pneumoniae; experiment: Antibacterial activity against erythromycin-resistant Streptococcus pneumoniae mef 5654 by broth microdilution method
[11] = system: Streptococcus pneumoniae; experiment: Antibacterial activity against Streptococcus pneumoniae 280-962 by broth microdilution method; how it was run: as §1
[12] = system: Staphylococcus epidermidis; experiment: Antibacterial activity against Staphylococcus epidermidis f50654 by broth microdilution method; how it was run: as §1
[13] = system: Streptococcus pneumoniae; experiment: Antibacterial activity against erythromycin-resistant Streptococcus pneumoniae erm 6849 by broth microdilution method
[14] = system: Enterococcus faecalis; experiment: Antibacterial activity against Enterococcus faecalis bc11148-2 by broth microdilution method; how it was run: as §1
[15] = system: Staphylococcus aureus; experiment: Antibacterial activity against Staphylococcus aureus 29213 by broth microdilution method; conditions: ATCC29213; how it was run: as §1

CC[C@H]1OC(=O)[C@H](C)C(=O)[C@H](C)[C@@H](O[C@@H]2O[C@H](C)C[C@H](N(C)C)[C@H]2O)[C@](C)(OC)C[C@@H](C)C(=O)[C@H](C)[C@@H]2[C@@H]1OC(=O)N2CCCCc1ccc(-c2cccnc2)s1
MIC [1]: ≤ 0.05 µg/mL
MIC [2]: 12.5 µg/mL (≈ 15.4 µM)
MIC [3]: ≤ 0.05 µg/mL
MIC [4]: 0.2 µg/mL (≈ 0.246 µM)
MIC [5]: 50 µg/mL (≈ 61.4 µM)
MIC [6]: 3.13 µg/mL (≈ 3.84 µM)
MIC [7]: ≤ 0.05 µg/mL
MIC [8]: ≤ 0.05 µg/mL
MIC [9]: 0.1 µg/mL (≈ 0.123 µM)
MIC [10]: 0.4 µg/mL (≈ 0.491 µM)
MIC [11]: ≤ 0.05 µg/mL
MIC [12]: 0.1 µg/mL (≈ 0.123 µM)
MIC [13]: 6.25 µg/mL (≈ 7.68 µM)
MIC [14]: 25 µg/mL (≈ 30.7 µM)
MIC [15]: 0.2 µg/mL (≈ 0.246 µM)

CC[C@H]1OC(=O)[C@H](C)C(=O)[C@H](C)[C@@H](O[C@@H]2O[C@H](C)C[C@H](N(C)C)[C@H]2O)[C@](C)(OC)C[C@@H](C)C(=O)[C@H](C)[C@@H]2[C@@H]1OC(=O)N2CCCCn1cnc(-c2ccc(C)nc2)c1
MIC [1]: 0.1 µg/mL (≈ 0.123 µM)
MIC [2]: 3.13 µg/mL (≈ 3.85 µM)
MIC [3]: ≤ 0.05 µg/mL
MIC [4]: 0.2 µg/mL (≈ 0.246 µM)
MIC [5]: > 50 µg/mL
MIC [6]: 1.56 µg/mL (≈ 1.92 µM)
MIC [7]: ≤ 0.05 µg/mL
MIC [8]: ≤ 0.05 µg/mL
MIC [9]: 0.4 µg/mL (≈ 0.493 µM)
MIC [10]: 1.56 µg/mL (≈ 1.92 µM)
MIC [11]: ≤ 0.05 µg/mL
MIC [12]: 0.2 µg/mL (≈ 0.246 µM)
MIC [13]: 50 µg/mL (≈ 61.6 µM)
MIC [14]: 3.13 µg/mL (≈ 3.85 µM)
MIC [15]: 0.2 µg/mL (≈ 0.246 µM)

CC[C@H]1OC(=O)[C@H](C)C(=O)[C@H](C)[C@@H](O[C@@H]2O[C@H](C)C[C@H](N(C)C)[C@H]2O)[C@](C)(OC)C[C@@H](C)C(=O)[C@H](C)[C@@H]2[C@@H]1OC(=O)N2CCCCc1cnc(-c2cccnc2)s1
MIC [1]: ≤ 0.05 µg/mL
MIC [2]: 6.25 µg/mL (≈ 7.67 µM)
MIC [3]: ≤ 0.05 µg/mL
MIC [4]: 0.2 µg/mL (≈ 0.245 µM)
MIC [5]: > 50 µg/mL
MIC [6]: 1.56 µg/mL (≈ 1.91 µM)
MIC [7]: ≤ 0.05 µg/mL
MIC [8]: ≤ 0.05 µg/mL
MIC [9]: 0.1 µg/mL (≈ 0.123 µM)
MIC [10]: 0.78 µg/mL (≈ 0.957 µM)
MIC [11]: ≤ 0.05 µg/mL
MIC [12]: 0.1 µg/mL (≈ 0.123 µM)
MIC [13]: 25 µg/mL (≈ 30.7 µM)
MIC [14]: 3.13 µg/mL (≈ 3.84 µM)
MIC [15]: 0.2 µg/mL (≈ 0.245 µM)

CC[C@H]1OC(=O)[C@H](C)C(=O)[C@H](C)[C@@H](O[C@@H]2O[C@H](C)C[C@H](N(C)C)[C@H]2O)[C@](C)(OC)C[C@@H](C)C(=O)[C@H](C)[C@@H]2[C@@H]1OC(=O)N2CCCCn1cnc(-c2ccc(F)nc2)c1
MIC [1]: ≤ 0.05 µg/mL
MIC [2]: 3.13 µg/mL (≈ 3.84 µM)
MIC [3]: ≤ 0.05 µg/mL
MIC [4]: 0.2 µg/mL (≈ 0.245 µM)
MIC [5]: > 50 µg/mL
MIC [6]: 0.78 µg/mL (≈ 0.956 µM)
MIC [7]: ≤ 0.05 µg/mL
MIC [8]: ≤ 0.05 µg/mL
MIC [9]: 0.78 µg/mL (≈ 0.956 µM)
MIC [10]: 0.78 µg/mL (≈ 0.956 µM)
MIC [11]: 0.2 µg/mL (≈ 0.245 µM)
MIC [12]: 0.78 µg/mL (≈ 0.956 µM)
MIC [13]: 12.5 µg/mL (≈ 15.3 µM)
MIC [14]: 25 µg/mL (≈ 30.6 µM)
MIC [15]: 0.2 µg/mL (≈ 0.245 µM)
